The values that follow come from ChEMBL document CHEMBL4477159, “Anti-inflammatory Actions of (+)-3'α-Angeloxy-4'-keto-3',4'-dihydroseselin (Pd-Ib) against Dextran Sulfate Sodium-Induced Colitis in C57BL/6 Mice” (J Nat Prod, 2016).

Structures are written as SMILES. Calls of active or inactive are those of the source. The calls are words filed in the database; no cut-off is given here.

Assay [1] has as its system RAW264.7. Kind of assay: Inhibition of LPS-induced ERK phosphorylation in mouse RAW264.7 cells at 5 to 40 ug/ml after 24 hrs by Western blot analysis. It counts as cell-based. In short, it runs like this:
(§1)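 RAW264.7 macrophages (DMEM, 10% FBS, 37 °C, 5% CO2) treated with LPS 1 μg/mL alone or with Pd-Ib 5, 10, 20 or 40 μg/mL for 24 h. Lysates in RIPA buffer, 10% SDS-PAGE, immunoblotted for phospho and total STAT3, JNK, ERK and p38; β-actin loading control.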
On the technique in general: In western blotting, separated proteins are transferred to a membrane and probed.

Assay [2] concerns RAW264.7. Kind of assay: Inhibition of LPS-induced IL-6 production in mouse RAW264.7 cells at 5 to 20 ug/ml after 24 hrs by ELISA. It counts as functional, cell-based. The method, boiled down: (§2)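 RAW264.7 cells incubated 24 h with Pd-Ib (0, 5, 10, 20, 40 μg/mL), with or without LPS 1 μg/mL. IL-6 in the culture supernatant quantified by ELISA.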
Assay [3] deals with Mus musculus. The assay is described as follows: Antiinflammatory activity in DSS-induced C57BL/6 mouse acute colitis model assessed as lowering of MPO activity in colon homogenate at 30 to 120 mg/kg administered by oral gavage from day 5 to day 12 measured on day 13. It counts as functional, organism-based. The method, boiled down: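 Mice given DSS colitis and gavage treatment as above, sacrificed day 13. MPO activity in colon homogenate taken from the rate of optical density change; one unit gives an OD change of 1.0/min at 25 °C. Normalized to colon wet weight, expressed as units/mg tissue. n = 8.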

In assay [4] the test system is Mus musculus. Kind of assay: Antiinflammatory activity in DSS-induced C57BL/6 mouse acute colitis model assessed as lowering of IFN-gamma level administered by oral gavage from day 5 to day 12 measured on day 13. It is filed as functional, organism-based. The method, boiled down: (§3)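 Colon tissue from DSS-colitis mice dosed by gavage (day 13 harvest) homogenized in lysis buffer and spun at 16000g, 4 °C, 15 min. Cytokines in supernatant measured by multiplex bead immunoassay and reported as pg/mL. Protein determined by Bradford with BSA standard. n = 8, mean ± SD.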

In assay [5] the test system is Mus musculus. The assay is described as follows: Antiinflammatory activity in DSS-induced C57BL/6 mouse acute colitis model assessed as increase of IL-10 level at 30 to 120 mg/kg administered by oral gavage from day 5 to day 12 measured on day 13 relative to DSS-treated control. It is filed as functional, organism-based.
Assay [6] has as its target Signal transducer and activator of transcription 3 (Mus musculus) (UniProt P42227). Kind of assay: Inhibition of LPS-induced STAT3 phosphorylation in mouse RAW264.7 cells at 20 ug/ml after 12 hrs by Western blot analysis. It counts as cell-based. In short, it runs like this: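 RAW264.7 cells given LPS 1 μg/mL with or without Pd-Ib 20 μg/mL for 0–24 h, then harvested and lysed. p-STAT3 and β-actin detected by Western blot.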

For assay [7], the system named is Mus musculus. The assay is described as follows: Antiinflammatory activity in DSS-induced C57BL/6 mouse acute colitis model assessed as lowering of IL-6 level administered by oral gavage from day 5 to day 12 measured on day 13. It is filed as functional, organism-based. In short, it runs like this: as §3
Assay [8] relates to Mus musculus. Kind of assay: Antiinflammatory activity in DSS-induced C57BL/6 mouse acute colitis model assessed as lowering of IL-17A level administered by oral gavage from day 5 to day 12 measured on day 13. It counts as functional, organism-based. The method, boiled down:
as §3

Assay [9] has as its target MAP kinase p38 (Mus musculus) (UniProt P47811+O08911+Q9WUI1+Q9Z1B7). The assay is described as follows: Inhibition of LPS-induced p38 phosphorylation in mouse RAW264.7 cells at 5 to 40 ug/ml after 24 hrs by Western blot analysis. It counts as cell-based. In short, it runs like this:
as §1

Assay [10] has as its system Mus musculus. Kind of assay: Antiinflammatory activity in DSS-induced C57BL/6 mouse acute colitis model assessed as increase of IL-4 level at 30 to 120 mg/kg administered by oral gavage from day 5 to day 12 measured on day 13 relative to DSS-treated control. It is filed as functional, organism-based. In short, it runs like this:
as §3

Assay [11] concerns Mus musculus. Kind of assay: Antiinflammatory activity in DSS-induced C57BL/6 mouse acute colitis model assessed as reduction in loss of body weight at 30 to 60 mg/kg administered by oral gavage after 9 days of induction. It is filed as functional, organism-based. In short, it runs like this: (§4)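 Colitis induced in C57BL/6 mice with 2.0% (w/v) DSS in drinking water for 5 days; controls got distilled water. Saline vehicle, Pd-Ib (30, 60 or 120 mg/kg/day) or SASP (300 mg/kg/day) given by gavage through day 12. Weight, stool consistency and bleeding monitored daily. DAI combines weight-loss, stool and bleeding scores. On day 13, colon measured from ileo-cecal junction to anal verge. n = 8, mean ± SD.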

Assay [12] deals with Mus musculus. Kind of assay: Antiinflammatory activity in DSS-induced C57BL/6 mouse acute colitis model assessed as lowering of TNF-alpha level administered by oral gavage from day 5 to day 12 measured on day 13. It is filed as functional, organism-based. The method, boiled down: as §3
For assay [13], the system named is Mus musculus. Kind of assay: Antiinflammatory activity in DSS-induced C57BL/6 mouse acute colitis model assessed as lowering of disease activity index at 120 mg/kg administered by oral gavage from day 5 to day 12 measured on day 13 relative to DSS-treated control. It counts as functional, organism-based. The method, boiled down: as §4
For assay [14], the system named is Mus musculus. The assay is described as follows: Downregulation of elevated p-p38 level in colon homogenate of DSS-induced C57BL/6 mouse acute colitis model administered by oral gavage from day 5 to day 12 measured on day 13 by Western blot analysis. It is filed as functional, organism-based. In short, it runs like this:
(§5)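 Colonic tissue extracts from DSS-colitis mice gavaged through day 12 and sacrificed day 13. Lysed in RIPA buffer (pH 7.4) with phosphatase/protease inhibitors, run on 10% SDS-PAGE and immunoblotted for STAT3, p-STAT3, p38 and p-p38. Blots stripped and reprobed for β-actin as loading control.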

In assay [15] the target is Signal transducer and activator of transcription 3 (Mus musculus) (UniProt P42227). The assay is described as follows: Inhibition of LPS-induced STAT3 phosphorylation in mouse RAW264.7 cells at 40 ug/ml after 24 hrs by Western blot analysis. It counts as cell-based. The method, boiled down:
as §1

For assay [16], the system named is Mus musculus. Kind of assay: Antiinflammatory activity in DSS-induced C57BL/6 mouse acute colitis model assessed as lowering of histological score at 30 to 120 mg/kg administered by oral gavage from day 5 to day 12 measured on day 13 by hematoxylin/eosin staining-based microscopic analysis. It is filed as functional, organism-based. The method, boiled down: (§6)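 DSS colitis (2% w/v, 5 days) with daily gavage of saline, Pd-Ib (30–120 mg/kg) or SASP (300 mg/kg) through day 12; sacrifice day 13. Colons rinsed in ice-cold PBS, fixed overnight in 4% paraformaldehyde, paraffin-embedded. 5 μm sections H&E stained and graded on a 0–10 histological scale. n = 8, mean ± SD.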

For assay [17], the system named is RAW264.7. The assay is described as follows: Inhibition of LPS-induced IL-6 production in mouse RAW264.7 cells at 40 ug/ml after 24 hrs by ELISA. It is filed as functional, cell-based. In short, it runs like this:
as §2

The subject of assay [18] is RAW264.7. Kind of assay: Inhibition of LPS-induced JNK phosphorylation in mouse RAW264.7 cells at 5 to 40 ug/ml after 24 hrs by Western blot analysis. It is filed as cell-based. In short, it runs like this:
as §1

In assay [19] the test system is Mus musculus. Kind of assay: Antiinflammatory activity in DSS-induced C57BL/6 mouse acute colitis model assessed as reduction in loss of body weight at 120 mg/kg administered by oral gavage after 9 days of induction. It counts as functional, organism-based. The method, boiled down:
as §4

Assay [20] concerns Mus musculus. The assay is described as follows: Antiinflammatory activity in DSS-induced C57BL/6 mouse acute colitis model assessed as lowering of NO production at 30 to 120 mg/kg administered by oral gavage from day 5 to day 12 measured on day 13 by Griess assay. It counts as functional, organism-based. In short, it runs like this: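 On day 13 after DSS colitis and gavage dosing, frozen colon weighed and homogenized in 0.5% hexadecyltrimethylammonium bromide (100 mg tissue/mL). Spun at 16000g, 4 °C, 15 min. Supernatant nitrite measured with Griess reagent. n = 8, mean ± SD.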

For assay [21], the system named is Mus musculus. Kind of assay: Downregulation of elevated p-STAT3 level in colon homogenate of DSS-induced C57BL/6 mouse acute colitis model administered by oral gavage from day 5 to day 12 measured on day 13 by Western blot analysis. It is filed as functional, organism-based. In short, it runs like this:
as §5

The test system of assay [22] is Mus musculus. The assay is described as follows: Antiinflammatory activity in DSS-induced C57BL/6 mouse acute colitis model assessed as protection against mucosal injury at 120 mg/kg administered by oral gavage from day 5 to day 12 measured on day 13 by hematoxylin/eosin staining-based microscopic analysis. It counts as functional, organism-based. In short, it runs like this:
as §6

The subject of assay [23] is Mus musculus. The assay is described as follows: Antiinflammatory activity in DSS-induced C57BL/6 mouse acute colitis model assessed as attenuation of shortening of colon length at 60 to 120 mg/kg administered by oral gavage from day 5 to day 12 measured on day 13. It is filed as functional, organism-based. In short, it runs like this: as §4
The test system of assay [24] is Mus musculus. The assay is described as follows: Antiinflammatory activity in DSS-induced C57BL/6 mouse acute colitis model assessed as lowering of disease activity index at 300 mg/kg administered by oral gavage from day 5 to day 12 measured on day 13 relative to DSS-treated control. It counts as functional, organism-based. The method, boiled down: as §4
Assay [25] has as its system Mus musculus. The assay is described as follows: Antiinflammatory activity in DSS-induced C57BL/6 mouse acute colitis model assessed as lowering of IL-6 level at 300 mg/kg administered by oral gavage from day 5 to day 12 measured on day 13. It is filed as functional, organism-based. In short, it runs like this: as §3
The subject of assay [26] is Mus musculus. The assay is described as follows: Antiinflammatory activity in DSS-induced C57BL/6 mouse acute colitis model assessed as lowering of IL-17A level at 300 mg/kg administered by oral gavage from day 5 to day 12 measured on day 13. It is filed as functional, organism-based. The method, boiled down: as §3
Assay [27] relates to Mus musculus. The assay is described as follows: Antiinflammatory activity in DSS-induced C57BL/6 mouse acute colitis model assessed as protection against mucosal injury at 300 mg/kg administered by oral gavage from day 5 to day 12 measured on day 13 by hematoxylin/eosin staining-based microscopic analysis. It is filed as functional, organism-based. The method, boiled down:
as §6

Sequence of Signal transducer and activator of transcription 3 (Mus musculus) (P42227 whole entry): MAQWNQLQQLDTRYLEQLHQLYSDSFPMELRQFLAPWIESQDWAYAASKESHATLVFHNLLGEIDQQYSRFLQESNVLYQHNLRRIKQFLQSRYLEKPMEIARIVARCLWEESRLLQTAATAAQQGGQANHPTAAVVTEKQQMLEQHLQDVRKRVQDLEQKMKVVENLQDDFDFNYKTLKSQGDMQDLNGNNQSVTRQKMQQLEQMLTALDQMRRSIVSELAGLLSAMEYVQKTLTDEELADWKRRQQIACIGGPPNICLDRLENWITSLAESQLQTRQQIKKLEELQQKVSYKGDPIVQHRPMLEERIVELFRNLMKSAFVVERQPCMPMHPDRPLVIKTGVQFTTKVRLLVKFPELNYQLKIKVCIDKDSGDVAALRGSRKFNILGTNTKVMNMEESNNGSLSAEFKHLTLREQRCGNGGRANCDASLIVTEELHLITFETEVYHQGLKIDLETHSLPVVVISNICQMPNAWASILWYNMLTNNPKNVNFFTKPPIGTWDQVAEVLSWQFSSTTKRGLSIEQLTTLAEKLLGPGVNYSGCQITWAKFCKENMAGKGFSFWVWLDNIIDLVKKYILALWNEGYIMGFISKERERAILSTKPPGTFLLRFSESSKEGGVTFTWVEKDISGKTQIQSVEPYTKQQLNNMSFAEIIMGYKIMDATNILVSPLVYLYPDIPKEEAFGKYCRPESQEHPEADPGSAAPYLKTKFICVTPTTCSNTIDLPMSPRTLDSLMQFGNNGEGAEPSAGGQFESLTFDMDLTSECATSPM

As to `C/C=C(/C)C(=O)O[C@H]1C(=O)c2c(ccc3ccc(=O)oc23)OC1(C)C`, the inhibition result in the assay on RAW264.7 [1] and with RAW264.7 [17] was “inactive” each time. In addition, the inhibition result (in the assay with RAW264.7 [2]; in assay [6]; in assay [9]; in assay [15]; in the assay with RAW264.7 [18]) was “Active” each time. The result in the assay with Mus musculus [3], with Mus musculus [10], in the assay on Mus musculus [13], in the assay with Mus musculus [16], in the assay with Mus musculus [19] and with Mus musculus [20] was Active. For the same molecule, the result in the assay with Mus musculus [22] and with Mus musculus [23] was Active. Also, the Activity entry in the assay with Mus musculus [4], in the assay on Mus musculus [7], with Mus musculus [8], in the assay on Mus musculus [12], in the assay on Mus musculus [14] and with Mus musculus [21] was “Dose-dependent effect” in each case. Moreover, the outcome in the assay on Mus musculus [5] and in the assay with Mus musculus [11] was inactive.

As for `O=C(O)c1cc(/N=N/c2ccc(S(=O)(=O)Nc3ccccn3)cc2)ccc1O`, the outcome in the assay with Mus musculus [24], with Mus musculus [25], in the assay on Mus musculus [26] and in the assay with Mus musculus [27] was Active.
